Series [1] deals with HCT-116. The series is described as follows: Increase in p53 protein expression in wild type p53 expressing human HCT116 cells at 10 to 40 uM by Western blot method. Type of series: functional, cell-based. Put shortly:
(§1)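 H1299 (p53-null), HCT116 (p53 wild type) and MDA-MB-231 (p53 mutant) cells were treated, then lysates were immunoblotted for p53, p21, PUMA and PARP. β-Actin served as loading control.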
(In general: Immunoblotting shows a protein as a band on a membrane.)

The subject of series [2] is HCT-116. Description: Increase in p21 (waf1/cip1) protein expression in wild type p53 expressing human HCT116 cells at 10 to 40 uM by Western blot method. It is filed as functional, cell-based. The method in brief:
as §1

For the next series, the system named is MDA-MB-231. Description: Induction of ROS generation in human MDA-MB-231 cells at 20 and 40 uM incubated for 3 hrs by DCFDA staining based flow cytometry. Type of series: functional, cell-based. Put shortly: (§2)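 Cells were exposed for 3 h to compound, or to 25 µM H2O2 as positive control. Where indicated, 3 mM N-acetylcysteine was given 1 h before treatment. Pellets were stained with DCF-DA for 30 min, and intracellular ROS was read as fluorescence shift by flow cytometry against untreated controls.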
(In general: A flow cytometer gives signals particle by particle.)

Series [3] deals with NCI-H1299. Description: Induction of ROS generation in human H1299 cells at 20 and 40 uM incubated for 3 hrs after pre-incubation with 3 mM NAC for 1 hr by DCFDA staining based flow cytometry. Type of series: functional, cell-based. Put shortly: as §2
The subject of a further series is Mus musculus. Description: Toxicity in mouse assessed as induction of stress at 120 mg/kg/week for 2 weeks. It is filed as organism-based. Conditions: in vivo, 336 h.
Series [4] is described as follows: Cytotoxic activity against human HT1080 cells assessed as inhibition of cell proliferation incubated for 72 hrs by MTT assay. Type of series: functional, cell-based. The note with it: HT-1080, 72 h. Put shortly:
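MTT cell survival assay. IC50 is the concentration that inhibits tumour cell proliferation by 50%, read from cell survival curves. Values are given as mean ± SD of three independent experiments.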

Series [5] relates to NCI-H1299. Description: Increase in p21'cip1 protein expression in p53 deficient human H1299 cells at 10 to 40 uM by Western blot method. Type of series: functional, cell-based. The method in brief:
as §1

Series [6] can be described thus: Potency index, ratio of IC50 for ethacrynic acid to IC50 for test compound for cytotoxic activity against human SF188 cells assessed as inhibition of cell proliferation incubated for 72 hrs by MTT assay. It is filed as functional, SF-188. In general terms: Tetrazolium assays rely on reduction of a dye to a coloured formazan, in cell work by metabolically active cells.

From ChEMBL document CHEMBL3797027, “Potent anti-proliferative actions of a non-diuretic glucosamine derivative of ethacrynic acid” (Bioorg Med Chem Lett, 2016) come the findings set out here.

SMILES strings stand for the structures. Active and inactive are the calls of the source. The calls are words filed in the database; no cut-off is given here.

In general, IC50 refers to the concentration needed to halve the response being measured. Regarding `C=C(CC)C(=O)c1ccc(OCC(=O)N[C@@H]2[C@@H](O)[C@H](O)[C@@H](CO)O[C@H]2O)c(Cl)c1Cl`, the outcome with HCT-116 [1], in the series with HCT-116 [2], in the series on MDA-MB-231 and in the series on NCI-H1299 [5] was Active. The result with NCI-H1299 [3] was inactive. The Activity result in the series on Mus musculus was “Non-toxic”. Moreover, the half-inhibitory concentration (IC50) in series [4] was 16.3 µM. Besides, the “Ratio IC50” value in series [6] came out at 3.
